Assay results from ChEMBL document CHEMBL5226356, “Ring Size as an Independent Variable in Cyclooligomeric Depsipeptide Antiarrhythmic Activity” (ACS Med Chem Lett, 2021).
Active and inactive are the calls of the source. The rule behind the calls is not given here.

Experiments:
[1] = molecular target: Ryanodine receptor 2 (Mus musculus) (UniProt E9Q401); assay: Inhibition of RyR2 in Casq2 gene knockout mouse cardiomyocytes assessed as reduction in calcium sparks frequency at 25 uM incubated for 60 mins; assay type: cell-based; details: Cardiomyocyte
Ryanodine receptor 2 (Mus musculus), sequence (E9Q401 whole entry): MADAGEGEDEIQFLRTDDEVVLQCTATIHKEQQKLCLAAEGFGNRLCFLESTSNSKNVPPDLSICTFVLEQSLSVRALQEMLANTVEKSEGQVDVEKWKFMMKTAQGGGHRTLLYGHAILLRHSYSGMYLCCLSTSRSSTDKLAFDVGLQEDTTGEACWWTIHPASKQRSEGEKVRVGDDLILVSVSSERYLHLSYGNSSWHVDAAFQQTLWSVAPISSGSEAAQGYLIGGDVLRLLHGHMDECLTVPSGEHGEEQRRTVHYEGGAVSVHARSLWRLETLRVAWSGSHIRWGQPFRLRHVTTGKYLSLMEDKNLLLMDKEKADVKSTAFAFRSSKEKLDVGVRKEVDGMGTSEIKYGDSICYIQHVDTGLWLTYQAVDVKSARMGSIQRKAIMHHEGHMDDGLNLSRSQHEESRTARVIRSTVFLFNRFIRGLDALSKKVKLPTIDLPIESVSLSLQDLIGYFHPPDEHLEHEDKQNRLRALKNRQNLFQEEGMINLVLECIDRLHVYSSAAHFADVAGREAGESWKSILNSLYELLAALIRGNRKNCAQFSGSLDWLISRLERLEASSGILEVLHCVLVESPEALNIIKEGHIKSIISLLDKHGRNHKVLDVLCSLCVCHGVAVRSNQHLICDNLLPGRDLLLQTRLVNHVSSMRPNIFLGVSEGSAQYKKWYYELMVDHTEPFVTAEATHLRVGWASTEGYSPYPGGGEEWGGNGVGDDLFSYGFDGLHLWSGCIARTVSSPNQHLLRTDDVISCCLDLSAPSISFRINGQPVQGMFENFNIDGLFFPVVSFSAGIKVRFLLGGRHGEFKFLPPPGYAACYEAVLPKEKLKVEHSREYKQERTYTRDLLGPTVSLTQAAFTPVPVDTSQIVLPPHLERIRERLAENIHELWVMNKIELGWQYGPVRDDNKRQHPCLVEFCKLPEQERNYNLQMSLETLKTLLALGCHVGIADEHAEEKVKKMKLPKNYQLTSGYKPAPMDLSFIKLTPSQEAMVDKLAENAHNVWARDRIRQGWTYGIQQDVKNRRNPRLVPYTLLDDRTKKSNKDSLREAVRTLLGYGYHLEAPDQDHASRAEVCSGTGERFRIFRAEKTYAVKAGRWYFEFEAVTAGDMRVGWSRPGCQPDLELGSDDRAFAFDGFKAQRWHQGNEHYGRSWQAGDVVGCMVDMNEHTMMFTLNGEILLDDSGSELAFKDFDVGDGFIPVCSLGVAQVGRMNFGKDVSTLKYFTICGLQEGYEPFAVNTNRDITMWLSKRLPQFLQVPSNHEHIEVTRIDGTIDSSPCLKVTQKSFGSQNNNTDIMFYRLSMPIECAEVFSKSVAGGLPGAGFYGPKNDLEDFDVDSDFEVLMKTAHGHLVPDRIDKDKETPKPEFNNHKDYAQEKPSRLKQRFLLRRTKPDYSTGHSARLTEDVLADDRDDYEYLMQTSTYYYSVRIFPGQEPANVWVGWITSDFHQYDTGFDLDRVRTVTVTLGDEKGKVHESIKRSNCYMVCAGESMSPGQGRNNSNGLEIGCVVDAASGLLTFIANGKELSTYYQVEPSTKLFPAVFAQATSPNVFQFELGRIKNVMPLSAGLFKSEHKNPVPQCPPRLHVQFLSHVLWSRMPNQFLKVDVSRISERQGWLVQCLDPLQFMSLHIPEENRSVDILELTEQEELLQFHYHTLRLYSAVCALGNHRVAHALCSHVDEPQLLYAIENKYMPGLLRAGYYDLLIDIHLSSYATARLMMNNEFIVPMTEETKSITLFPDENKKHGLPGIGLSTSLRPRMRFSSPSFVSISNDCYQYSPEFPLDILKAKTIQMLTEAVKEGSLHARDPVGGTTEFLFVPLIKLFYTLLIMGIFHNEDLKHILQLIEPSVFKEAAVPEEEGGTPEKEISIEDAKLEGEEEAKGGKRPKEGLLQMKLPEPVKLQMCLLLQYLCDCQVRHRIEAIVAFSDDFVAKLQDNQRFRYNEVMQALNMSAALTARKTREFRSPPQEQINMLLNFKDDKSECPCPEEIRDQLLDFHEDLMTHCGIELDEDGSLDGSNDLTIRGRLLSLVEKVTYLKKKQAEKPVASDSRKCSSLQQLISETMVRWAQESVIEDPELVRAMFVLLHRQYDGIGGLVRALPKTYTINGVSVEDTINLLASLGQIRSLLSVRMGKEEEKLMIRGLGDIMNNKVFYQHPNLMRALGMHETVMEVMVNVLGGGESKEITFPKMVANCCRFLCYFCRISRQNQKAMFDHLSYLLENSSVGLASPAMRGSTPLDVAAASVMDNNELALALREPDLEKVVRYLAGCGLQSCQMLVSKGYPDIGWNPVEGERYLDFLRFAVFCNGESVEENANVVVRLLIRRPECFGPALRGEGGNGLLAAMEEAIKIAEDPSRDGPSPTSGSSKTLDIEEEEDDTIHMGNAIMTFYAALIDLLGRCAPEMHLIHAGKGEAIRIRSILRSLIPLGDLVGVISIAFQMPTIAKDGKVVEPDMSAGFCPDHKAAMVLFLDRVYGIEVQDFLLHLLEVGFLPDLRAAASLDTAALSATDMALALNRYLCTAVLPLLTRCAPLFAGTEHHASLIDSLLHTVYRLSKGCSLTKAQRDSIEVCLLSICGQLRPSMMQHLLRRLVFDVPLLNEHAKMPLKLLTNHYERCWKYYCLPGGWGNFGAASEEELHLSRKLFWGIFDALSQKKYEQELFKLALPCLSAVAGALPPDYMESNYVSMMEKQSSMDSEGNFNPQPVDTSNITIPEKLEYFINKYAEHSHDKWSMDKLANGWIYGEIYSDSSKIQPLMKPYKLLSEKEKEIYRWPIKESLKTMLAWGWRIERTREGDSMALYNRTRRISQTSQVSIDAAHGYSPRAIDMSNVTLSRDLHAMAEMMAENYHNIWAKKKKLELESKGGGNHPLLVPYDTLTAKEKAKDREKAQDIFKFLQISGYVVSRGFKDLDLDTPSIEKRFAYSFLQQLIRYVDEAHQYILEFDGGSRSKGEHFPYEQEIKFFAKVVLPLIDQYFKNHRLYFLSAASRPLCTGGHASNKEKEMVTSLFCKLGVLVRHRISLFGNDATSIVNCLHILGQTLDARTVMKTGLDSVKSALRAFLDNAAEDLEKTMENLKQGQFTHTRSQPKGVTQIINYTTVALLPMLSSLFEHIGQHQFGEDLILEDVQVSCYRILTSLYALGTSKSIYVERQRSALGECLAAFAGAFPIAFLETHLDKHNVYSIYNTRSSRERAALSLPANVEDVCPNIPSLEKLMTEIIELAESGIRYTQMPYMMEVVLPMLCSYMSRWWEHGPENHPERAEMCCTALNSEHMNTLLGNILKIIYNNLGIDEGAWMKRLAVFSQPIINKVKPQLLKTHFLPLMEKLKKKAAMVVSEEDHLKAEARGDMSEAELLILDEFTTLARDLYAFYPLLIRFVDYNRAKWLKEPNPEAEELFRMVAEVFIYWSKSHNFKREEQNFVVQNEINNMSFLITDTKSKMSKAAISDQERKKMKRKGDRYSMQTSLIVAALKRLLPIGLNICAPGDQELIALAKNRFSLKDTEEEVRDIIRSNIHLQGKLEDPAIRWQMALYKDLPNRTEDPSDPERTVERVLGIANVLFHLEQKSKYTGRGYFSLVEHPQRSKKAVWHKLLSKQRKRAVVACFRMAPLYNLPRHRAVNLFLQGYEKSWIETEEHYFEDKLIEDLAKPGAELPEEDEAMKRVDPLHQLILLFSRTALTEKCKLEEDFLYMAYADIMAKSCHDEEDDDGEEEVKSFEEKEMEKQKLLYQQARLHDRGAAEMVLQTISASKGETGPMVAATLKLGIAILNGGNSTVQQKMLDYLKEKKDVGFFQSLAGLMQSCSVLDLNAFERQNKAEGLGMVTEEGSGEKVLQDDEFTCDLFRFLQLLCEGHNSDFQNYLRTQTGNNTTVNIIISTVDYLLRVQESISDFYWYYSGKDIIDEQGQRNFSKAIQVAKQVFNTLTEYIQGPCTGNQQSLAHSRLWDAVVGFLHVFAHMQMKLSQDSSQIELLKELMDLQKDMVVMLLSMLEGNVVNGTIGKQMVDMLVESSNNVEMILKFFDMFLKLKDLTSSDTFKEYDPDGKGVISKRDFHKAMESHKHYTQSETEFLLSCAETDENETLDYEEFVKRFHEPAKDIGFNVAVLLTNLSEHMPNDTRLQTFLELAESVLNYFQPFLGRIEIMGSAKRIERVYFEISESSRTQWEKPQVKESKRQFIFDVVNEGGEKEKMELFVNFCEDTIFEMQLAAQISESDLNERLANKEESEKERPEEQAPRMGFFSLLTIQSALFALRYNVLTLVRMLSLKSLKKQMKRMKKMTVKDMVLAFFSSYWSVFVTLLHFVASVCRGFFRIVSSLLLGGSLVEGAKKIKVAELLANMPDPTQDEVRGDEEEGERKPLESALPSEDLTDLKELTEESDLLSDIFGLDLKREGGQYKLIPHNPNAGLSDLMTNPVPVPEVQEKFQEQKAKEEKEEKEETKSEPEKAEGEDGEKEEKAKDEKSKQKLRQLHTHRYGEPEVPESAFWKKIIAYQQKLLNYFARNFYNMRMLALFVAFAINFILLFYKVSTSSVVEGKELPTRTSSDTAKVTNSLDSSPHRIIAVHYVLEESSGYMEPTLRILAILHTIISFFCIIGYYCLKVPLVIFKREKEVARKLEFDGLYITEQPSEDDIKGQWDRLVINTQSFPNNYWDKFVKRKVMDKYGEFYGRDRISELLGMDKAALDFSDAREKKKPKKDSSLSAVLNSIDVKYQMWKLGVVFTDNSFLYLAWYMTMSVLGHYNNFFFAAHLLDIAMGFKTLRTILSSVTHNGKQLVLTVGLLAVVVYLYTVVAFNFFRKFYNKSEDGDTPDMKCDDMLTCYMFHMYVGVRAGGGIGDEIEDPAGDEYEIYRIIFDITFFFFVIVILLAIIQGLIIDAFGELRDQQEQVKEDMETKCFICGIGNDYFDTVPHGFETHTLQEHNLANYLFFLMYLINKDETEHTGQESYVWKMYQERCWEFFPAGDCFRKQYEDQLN
Outline: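 Isolated ventricular cardiomyocytes were permeabilized with saponin, which opens the sarcolemma but leaves the SR membrane intact. Cells were incubated with 25 μM compound or DMSO vehicle for 60 min (extended from the 10 min screen). RyR2 activity was read as the frequency of Ca2+ sparks relative to vehicle. Statistics were one-way ANOVA with Tukey's post hoc test.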

[2] = molecular target: Ryanodine receptor 2 (Mus musculus) (UniProt E9Q401); assay: Inhibition of RyR2 in Casq2 gene knockout mouse cardiomyocytes assessed as reduction in calcium sparks frequency at 25 uM incubated for 10 mins; assay type: cell-based; details: Cardiomyocyte
Outline: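 Isolated ventricular cardiomyocytes permeabilized with saponin, which opens the sarcolemma but leaves the SR membrane intact. Cells incubated 10 min with 25 μM compound or DMSO vehicle. RyR2 activity read as spontaneous Ca2+ spark frequency and compared to vehicle; statistics by one-way ANOVA with Tukey's posthoc test.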

[3] = Kinetic solubility of the compound in phosphate buffer at pH 7.4 at 25 uM incubated for 2 hrs by nephelometry; assay type: physicochemical; details: pH 7.4, 2 h
[4] = Kinetic solubility of the compound in Hanks Bile Salt Solution at 25 uM incubated for 2 hrs by nephelometry; assay type: ADME
[5] = molecular target: Ryanodine receptor 2 (Mus musculus, UniProt E9Q401); assay: Inhibition of RyR2 in Casq2 gene knockout mouse cardiomyocytes assessed as reduction in calcium sparks frequency incubated for 30 mins; assay type: cell-based, Cardiomyocyte
Ryanodine receptor 2, sequence (E9Q401 whole entry): as above
Outline: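 Saponin-permeabilized isolated ventricular cardiomyocytes (sarcolemma opened, SR membrane intact) incubated 30 min with compound across a concentration range for concentration-response curves. Read-out is frequency of spontaneous Ca2+ sparks, used as a measure of RyR2 activity. DMSO served as vehicle.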

Row | inhibition [1] | SMILES | inhibition [2] | Kinetic_solubility [3] | Kinetic_solubility [4] | IC50 [5] [nM]
1 | inactive | CCCCC[C@H](OC(=O)[C@@H](C)N(C)C(=O)[C@H](CCCCC)OC(=O)[C@@H](C)N(C)C(=O)OC(C)(C)C)C(=O)OCc1ccccc1 | – | – | – | –
2 | inactive | CCCCC[C@@H]1OC(=O)[C@@H](C)N(C)C(=O)[C@H](CCCCC)OC(=O)[C@@H](C)N(C)C1=O | inactive | Soluble | Soluble | –
3 | – | CCCCC[C@H]1OC(=O)[C@H](C)N(C)C1=O | inactive | Soluble | Soluble | –
4 | – | CCCCC[C@@H]1OC(=O)[C@@H](C)N(C)C(=O)[C@H](CCCCC)OC(=O)[C@@H](C)N(C)C(=O)[C@H](CCCCC)OC(=O)[C@@H](C)N(C)C(=O)[C@H](CCCCC)OC(=O)[C@@H](C)N(C)C1=O | Active | Soluble | Soluble | 1890
5 | – | CCCCC[C@@H]1OC(=O)[C@@H](C)N(C)C(=O)[C@H](CCCCC)OC(=O)[C@@H](C)N(C)C(=O)[C@H](CCCCC)OC(=O)[C@@H](C)N(C)C1=O | Active | Soluble | Soluble | 3880
6 | – | CCCCC[C@@H]1OC(=O)[C@@H](C)N(C)C(=O)[C@H](CCCCC)OC(=O)[C@@H](C)N(C)C(=O)[C@H](CCCCC)OC(=O)[C@@H](C)N(C)C(=O)[C@H](CCCCC)OC(=O)[C@@H](C)N(C)C(=O)[C@H](CCCCC)OC(=O)[C@@H](C)N(C)C(=O)[C@H](CCCCC)OC(=O)[C@@H](C)N(C)C1=O | inactive | Soluble | Soluble | –

Row | SMILES | inhibition [1] | inhibition [2] | Kinetic_solubility [3] | Kinetic_solubility [4] | IC50 [5] [nM]
7 | CCCCC[C@@H]1OC(=O)[C@@H](C)N(C)C(=O)[C@H](CCCCC)OC(=O)[C@@H](C)N(C)C(=O)[C@H](CCCCC)OC(=O)[C@@H](C)N(C)C(=O)[C@H](CCCCC)OC(=O)[C@@H](C)N(C)C(=O)[C@H](CCCCC)OC(=O)[C@@H](C)N(C)C1=O | inactive | inactive | Soluble | Soluble | –
